What was measured:
Type in all cases: functional
[1] = Percent inhibition of protein synthesis ([35S]methionine incorporation) at 5 uM concentration
Procedure, shortened: (§1)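 Confluent Balb/c 3T3 cells were synchronized in methionine-free, serum-free medium containing 10% spent medium. They were then stimulated with fresh methionine-free medium plus 10% fetal calf serum, with or without oligonucleotide at a final 5 or 50 μM. At set intervals, duplicate cultures were pulse-labeled 1 h with [35S]methionine (147 mCi/mmol) and TCA-insoluble cpm measured. % inhibition = 100[1 − treated cpm/untreated cpm].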

[2] = test system: Nucleic Acid; experiment: Percent inhibition of DNA synthesis ([Me-3H] thymidine incorporation) at 5 uM concentration
Procedure, shortened: (§2)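 Balb/c 3T3 cells were grown to confluence in Eagle's MEM with 10% fetal calf serum. They were synchronized in serum-free medium containing 10% spent medium, then stimulated with fresh medium plus 10% FCS, with or without oligonucleotide at a final 5 or 50 μM. At set intervals, duplicate cultures were pulsed 1 h with [3H]thymidine (40 Ci/mmol) and TCA-insoluble cpm counted. % inhibition = 100[1 − treated/control], using cpm summed over the control peak DNA-synthesis period (e.g. 15–16, 17–18, 19–20 h).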

[3] = Percent inhibition of protein synthesis ([35S]methionine incorporation) at 50 uM concentration; procedure, shortened: as §1
[4] = test system: Nucleic Acid; experiment: Percent inhibition of DNA synthesis ([Me-3H] thymidine incorporation) at 50 uM concentration; procedure, shortened: as §2

Compound `Nc1ncnc2c1ncn2[C@@H]1O[C@H](COP(=O)(O)O[C@@H]2[C@H](O)[C@@H](COP(=O)(O)O[C@@H]3[C@H](O)[C@@H](CO)O[C@H]3n3cnc4c(N)ncnc43)O[C@H]2n2cnc3c(N)ncnc32)[C@@H](O)[C@H]1O` has an inhibition [1] of 0%, an inhibition [2] of 14% and an inhibition [3] of 14%. For the same compound, the inhibition [4] was 48%.

Work on `Nc1ncnc2c1ncn2[C@@H]1O[C@H](COP(=O)(O)O[C@@H]2[C@H](O)[C@@H](COP(=O)(O)O[C@@H]3[C@H](O)[C@@H](COP(=O)(O)OP(=O)(O)OP(=O)(O)O)O[C@H]3n3cnc4c(N)ncnc43)O[C@H]2n2cnc3c(N)ncnc32)[C@@H](O)[C@H]1O` yielded an inhibition [1] of 11%, an inhibition [2] of 11% and an inhibition [3] of 21%. It also gave an inhibition [4] of 27%.

Compound `Nc1ncnc2c1ncn2[C@@H]1O[C@H](COP(=O)(O)O[C@@H]2[C@H](O)[C@@H](COP(=O)(O)O[C@@H]3[C@H](O)[C@@H](COP(=O)(O)O)O[C@H]3n3cnc4c(N)ncnc43)O[C@H]2n2cnc3c(N)ncnc32)[C@@H](O)[C@H]1O` has an inhibition [1] of 0%, an inhibition [2] of 15% and an inhibition [3] of 33%. The inhibition [4] was 54%.

From ChEMBL document CHEMBL1122405, “Structure--activity relationships for and potentiation of the antimitogenic activity of 2-5A core derived from 2-5A, a mediator of interferon action” (J Med Chem, 1983)
